The text below walks through data of ChEMBL document CHEMBL1145922, “1,2-benzisoxazole phosphorodiamidates as novel anticancer prodrugs requiring bioreductive activation” (J Med Chem, 2003).

The species named for test [1] is Rattus norvegicus. In words: Tested for formation of compound upon incubation of compound 15 for 30 minutes with rat liver subcellular fractions in hypoxic condition in the presence of NADH. The format is functional. In a few lines: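 Phenobarbital-induced rat liver S-9, microsomal or cytosolic fraction with 5 mM cofactor (NADPH, NADH, benzaldehyde or 2-hydroxypyrimidine) or none. Substrate 2.5 mM final, added from methanol/water 50:50. Hypoxic vials purged with nitrogen 15–20 min. 30 min at 37 °C, quenched with ice-cold methanol. Ketone metabolite by HPLC at 254 nm as percent of equimolar substrate.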

Test [2] is filed under the species Rattus norvegicus. Description: Percent formation of compound upon incubation of 15 with phenobarbit-induced rat liver microsomal fraction in hypoxic condition in presence of SKF-525A at a concentration of 0 mM. The format is functional. In a few lines: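 Phenobarbital-induced rat liver microsomes; inhibitors SKF-525A (in methanol) or pCMBA (in DMF) at 0–4 mM final. pCMBA preincubated 30 min before NADPH; SKF-525A incubated 15 min with microsomes and NADPH. Hypoxic samples nitrogen-purged. Substrate 2.5 mM added, 30 min at 37 °C. Ketone metabolite by HPLC at 254 nm as percent of substrate; % inhibition relative to no inhibitor. Mean of two experiments.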

As for `CCC(=O)c1ccccc1O`, the Formation in the test filed under Rattus norvegicus [1] is 28.5%; in the test listed under Rattus norvegicus [2], 70.8%.
